Experimental data reported in ChEMBL document CHEMBL2150936, “Anticancer activity of small amphipathic β²,²-amino acid derivatives” (Eur J Med Chem, 2012).

Tests used:
Ramos [1] = assay: Selectivity index, ratio of EC50 for human MRC5 cells to IC50 for human Ramos cells; assay type: functional
How it was run: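 Ramos cells were seeded at 4 × 10^5 cells/ml in serum-free RPMI-1640, and compounds in RPMI-1640 were added at once. MRC-5 fibroblasts were seeded at 1 × 10^5 cells/ml in MEM with 10% FBS, grown overnight, and the medium was then replaced with compound. Both were incubated 4 h at 37 °C, 5% CO2, then given MTT for 2 h. Formazan was dissolved in acidic isopropanol and read at 590 nm. Survival was expressed relative to the untreated medium control. SI = MRC-5 EC50 / Ramos IC50.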

Ramos [2] = assay: Selectivity index, ratio of EC50 for human RBC to IC50 for human Ramos cells; assay type: functional
How it was run: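 Ramos IC50 came from a 4 h MTT assay: cells at 4 × 10^5 cells/ml in serum-free RPMI-1640, compounds added at once, 37 °C, 2 h MTT, read at 590 nm. RBC EC50 came from hemoglobin release at 405 nm: 1% v/v washed human erythrocytes in PBS, 1 h at 37 °C, Triton X-100 reference. SI = RBC EC50 / Ramos IC50.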

TK-10 = assay: Cytotoxicity against human TK10 cells after 4 hrs by MTT assay; assay type: functional, cell-based; conditions: TK-10, 4 h
HCT-116 = assay: Cytotoxicity against human HCT116 cells after 4 hrs by MTT assay; assay type: functional, cell-based; conditions: HCT-116, 4 h
Malme-3M = assay: Cytotoxicity against human MALME-3M cells after 4 hrs by MTT assay; assay type: functional, cell-based
HCC 2998 = assay: Cytotoxicity against human HCC2998 cells after 4 hrs by MTT assay; assay type: functional, cell-based; conditions: HCC 2998, 4 h
A498 = assay: Cytotoxicity against human A498 cells after 4 hrs by MTT assay; assay type: functional, cell-based; conditions: A498, 4 h
SNB-19 = assay: Cytotoxicity against human SNB19 cells after 4 hrs by MTT assay; assay type: functional, cell-based; conditions: SNB-19, 4 h
OVCAR-3 = assay: Cytotoxicity against human OVCAR3 cells after 4 hrs by MTT assay; assay type: functional, cell-based; conditions: OVCAR-3, 4 h
SR = assay: Cytotoxicity against human SR cells after 4 hrs by MTT assay; assay type: functional, cell-based
NCI-H460 = assay: Cytotoxicity against human NCI-H460 cells after 4 hrs by MTT assay; assay type: functional, cell-based; conditions: NCI-H460, 4 h
NCI/ADR-RES = assay: Cytotoxicity against human NCI/ADR-RES cells after 4 hrs by MTT assay; assay type: functional, cell-based
OVCAR-4 = assay: Cytotoxicity against human OVCAR4 cells after 4 hrs by MTT assay; assay type: functional, cell-based; conditions: OVCAR-4, 4 h
KM12 = assay: Cytotoxicity against human KM12 cells after 4 hrs by MTT assay; assay type: functional, cell-based; conditions: KM12, 4 h
NCI-H23 = assay: Cytotoxicity against human NCI-H23 cells after 4 hrs by MTT assay; assay type: functional, cell-based; conditions: NCI-H23, 4 h
MDA-MB-231 = assay: Cytotoxicity against human MDA-MB-231 cells after 4 hrs by MTT assay; assay type: functional, cell-based; conditions: MDA-MB-231, 4 h
SF-539 = assay: Cytotoxicity against human SF539 cells after 4 hrs by MTT assay; assay type: functional, cell-based; conditions: SF-539, 4 h
RXF 393 = assay: Cytotoxicity against human RXF393 cells after 4 hrs by MTT assay; assay type: functional, cell-based; conditions: RXF 393, 4 h
UACC-257 = assay: Cytotoxicity against human UACC257 cells after 4 hrs by MTT assay; assay type: functional, cell-based; conditions: UACC-257, 4 h
HOP-92 = assay: Cytotoxicity against human HOP92 cells after 4 hrs by MTT assay; assay type: functional, cell-based; conditions: HOP-92, 4 h
NCI-H522 = assay: Cytotoxicity against human NCI-H522 cells after 4 hrs by MTT assay; assay type: functional, cell-based; conditions: NCI-H522, 4 h
NCI-H322M = assay: Cytotoxicity against human NCI-H322M cells after 4 hrs by MTT assay; assay type: functional, cell-based
HT-29 = assay: Cytotoxicity against human HT-29 cells after 4 hrs by MTT assay; assay type: functional, cell-based; conditions: HT-29, 4 h
K562 = assay: Cytotoxicity against human K562 cells after 4 hrs by MTT assay; assay type: functional, cell-based; conditions: K562, 4 h
SK-MEL-2 = assay: Cytotoxicity against human SK-MEL-2 cells after 4 hrs by MTT assay; assay type: functional, cell-based; conditions: SK-MEL-2, 4 h
UACC-62 = assay: Cytotoxicity against human UACC62 cells after 4 hrs by MTT assay; assay type: functional, cell-based; conditions: UACC-62, 4 h
[3] = Cytotoxicity against human […] cells after 4 hrs by MTT assay; assay type: functional, cell-based
SK-OV-3 = assay: Cytotoxicity against human SKOV3 cells after 4 hrs by MTT assay; assay type: functional, cell-based; conditions: SK-OV-3, 4 h
Hs-578T = assay: Cytotoxicity against human Hs578T cells after 4 hrs by MTT assay; assay type: functional, cell-based
OVCAR-8 = assay: Cytotoxicity against human OVCAR8 cells after 4 hrs by MTT assay; assay type: functional, cell-based; conditions: OVCAR-8, 4 h
M14 = assay: Cytotoxicity against human M14 cells after 4 hrs by MTT assay; assay type: functional, cell-based; conditions: M14, 4 h
[4] = read-out: LC50 (the source's name)

## NCCNC(=O)C(CN)(Cc1ccc2ccccc2c1)Cc1ccc2ccccc2c1
Ramos [1]
  Selectivity Index: 5.4
Ramos [2]
  Selectivity Index: 112
TK-10
  IC50: 3.09 µM
  TGI: 3.16 µM
TK-10; [4]
  CC50: 6.03 µM
HCT-116
  IC50: 0.65 µM
  TGI: 1.74 µM
HCT-116; [4]
  CC50: 4.37 µM
Malme-3M
  IC50: 3.89 µM
  TGI: 3.8 µM
Malme-3M; [4]
  CC50: 7.24 µM
HCC 2998
  IC50: 0.59 µM
  TGI: 1.26 µM
HCC 2998; [4]
  CC50: 3.98 µM
A498
  IC50: 2.82 µM
  TGI: 2.34 µM
A498; [4]
  CC50: 5.01 µM
SNB-19
  IC50: 2.95 µM
  TGI: 3.02 µM
SNB-19; [4]
  CC50: 5.62 µM
OVCAR-3
  IC50: 2.82 µM
  TGI: 2.88 µM
OVCAR-3; [4]
  CC50: 5.62 µM
SR
  IC50: 0.35 µM
  TGI: 0.62 µM
NCI-H460
  IC50: 0.33 µM
  TGI: 0.51 µM
NCI-H460; [4]
  CC50: 1.7 µM
NCI/ADR-RES
  IC50: 3.16 µM
  TGI: 3.31 µM
NCI/ADR-RES; [4]
  CC50: 6.46 µM
OVCAR-4
  IC50: 2.82 µM
  TGI: 2.82 µM
OVCAR-4; [4]
  CC50: 5.37 µM
KM12
  IC50: 0.74 µM
  TGI: 1.7 µM
KM12; [4]
  CC50: 4.57 µM
NCI-H23
  IC50: 3.09 µM
  TGI: 3.24 µM
NCI-H23; [4]
  CC50: 6.31 µM
MDA-MB-231
  IC50: 3.02 µM
  TGI: 3.09 µM
MDA-MB-231; [4]
  CC50: 6.03 µM
SF-539
  IC50: 2.69 µM
  TGI: 2.88 µM
SF-539; [4]
  CC50: 5.62 µM
RXF 393
  IC50: 2.69 µM
  TGI: 2.69 µM
RXF 393; [4]
  CC50: 5.5 µM
UACC-257
  IC50: 3.39 µM
  TGI: 3.39 µM
UACC-257; [4]
  CC50: 5.89 µM
HOP-92
  IC50: 3.72 µM
  TGI: 3.47 µM
HOP-92; [4]
  CC50: 7.24 µM
NCI-H522
  IC50: 3.09 µM
  TGI: 3.24 µM
NCI-H522; [4]
  CC50: 6.46 µM
NCI-H322M
  IC50: 3.09 µM
  TGI: 2.88 µM
NCI-H322M; [4]
  CC50: 5.89 µM
HT-29
  IC50: 0.41 µM
  TGI: 1.02 µM
HT-29; [4]
  CC50: 4.07 µM
K562
  IC50: 0.32 µM
  TGI: 0.62 µM
SK-MEL-2
  IC50: 3.63 µM
  TGI: 3.63 µM
SK-MEL-2; [4]
  CC50: 6.92 µM
UACC-62
  IC50: 3.31 µM
  TGI: 3.31 µM
UACC-62; [4]
  CC50: 5.75 µM
[3]
  IC50: 3.63 µM
  TGI: 4.57 µM
SK-OV-3
  IC50: 3.02 µM
  TGI: 3.02 µM
SK-OV-3; [4]
  CC50: 5.5 µM
Hs-578T
  IC50: 3.63 µM
  TGI: 3.47 µM
Hs-578T; [4]
  CC50: 7.94 µM
OVCAR-8
  IC50: 3.39 µM
  TGI: 3.72 µM
OVCAR-8; [4]
  CC50: 7.24 µM
M14
  IC50: 3.16 µM
  TGI: 3.24 µM
M14; [4]
  CC50: 6.03 µM
